The target in assay [1] is T1, Sodium- and chloride-dependent GABA transporter 2 (Mus musculus, UniProt P31649).
T1 sequence (P31649 whole entry): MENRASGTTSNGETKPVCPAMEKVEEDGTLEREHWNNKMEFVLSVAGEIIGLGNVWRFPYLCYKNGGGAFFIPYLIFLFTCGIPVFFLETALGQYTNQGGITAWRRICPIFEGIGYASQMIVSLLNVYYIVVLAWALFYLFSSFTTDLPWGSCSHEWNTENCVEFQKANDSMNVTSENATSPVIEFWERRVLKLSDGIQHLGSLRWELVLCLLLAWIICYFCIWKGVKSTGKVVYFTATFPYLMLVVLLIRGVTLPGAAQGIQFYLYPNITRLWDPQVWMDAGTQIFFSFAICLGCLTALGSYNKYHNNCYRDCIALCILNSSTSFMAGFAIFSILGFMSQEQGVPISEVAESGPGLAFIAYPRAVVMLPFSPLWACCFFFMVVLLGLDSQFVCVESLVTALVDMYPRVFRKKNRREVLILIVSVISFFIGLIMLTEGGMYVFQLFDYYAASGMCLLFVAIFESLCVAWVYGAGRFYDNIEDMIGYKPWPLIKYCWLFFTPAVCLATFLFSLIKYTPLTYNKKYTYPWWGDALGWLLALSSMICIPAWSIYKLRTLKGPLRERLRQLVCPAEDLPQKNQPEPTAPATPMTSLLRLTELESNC
The assay can be described thus: Inhibition of mouse GAT2-mediated [3H]GABA uptake expressed in human HEK cells. The method, boiled down: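 The value is pIC50, given as mean ± SEM of three independent experiments, each run in triplicate. Where only two experiments were run, uptake is reported rather than pIC50.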

Assay [2] has as its target T2, Sodium- and chloride-dependent GABA transporter 3 (Mus musculus, UniProt P31650).
T2 sequence (P31650 whole entry): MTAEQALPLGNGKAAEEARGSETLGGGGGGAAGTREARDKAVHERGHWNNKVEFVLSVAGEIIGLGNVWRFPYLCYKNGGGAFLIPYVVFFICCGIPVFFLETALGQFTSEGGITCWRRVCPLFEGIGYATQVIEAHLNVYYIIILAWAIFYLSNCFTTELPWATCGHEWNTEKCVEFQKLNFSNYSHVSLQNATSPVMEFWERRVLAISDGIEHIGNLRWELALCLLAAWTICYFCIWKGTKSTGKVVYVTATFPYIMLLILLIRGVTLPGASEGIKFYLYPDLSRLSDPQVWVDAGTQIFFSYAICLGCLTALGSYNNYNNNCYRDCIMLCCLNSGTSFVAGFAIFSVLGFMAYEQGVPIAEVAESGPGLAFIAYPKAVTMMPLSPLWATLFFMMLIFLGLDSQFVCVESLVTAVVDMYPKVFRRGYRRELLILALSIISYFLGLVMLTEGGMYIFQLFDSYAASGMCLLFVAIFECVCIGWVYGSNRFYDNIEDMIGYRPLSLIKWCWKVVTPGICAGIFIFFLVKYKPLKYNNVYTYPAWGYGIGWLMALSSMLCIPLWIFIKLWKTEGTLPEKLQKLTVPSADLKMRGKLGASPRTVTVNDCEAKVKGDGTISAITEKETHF
Description: Inhibition of mouse GAT3-mediated [3H]GABA uptake expressed in human HEK cells assessed as specific binding remaining at 1 mM.

Structures can show the parent of a compound that is named as a salt.

The IC50 is the concentration at which inhibition is half-maximal. In assay [1], `COc1ccc(C2(O)CCN(CCCn3c4ccccc4c4ccccc43)CC2)cc1` [1-(3-(9H-carbazol-9-yl)propyl)-4-(4-methoxyphenyl)piperidin-4-ol] displayed an IC50 of 1.4 µM.

As for `Cc1ccsc1C(=CCCN(C)C1CCCc2o[nH]c(=O)c21)c1sccc1C` (stereo not drawn) [4-((4,4-bis(3-methylthiophen-2-yl)but-3-enyl)(methyl)amino)-4,5,6,7-tetrahydrobenzo[d]isoxazol-3-ol], it took 22 µM to reach half-maximal inhibition in assay [1] (IC50). With `O=C(O)CCCCCCn1ccnc1` [7-Imidazol-1-yl-heptanoic acid; hydrochloride], in assay [2], the half-inhibitory concentration (IC50) amounted to 776 µM.

Values taken from BindingDB's records for doi:10.1016/j.ejmech.2011.01.042 (Ludwig-Maximilians-University Munich, 2011).
